{"source": "ChEMBL document CHEMBL1955811", "about": "“Inhibition of colony-stimulating-factor-1 signaling in vivo with the orally bioavailable cFMS kinase inhibitor GW2580” (Proc Natl Acad Sci U S A, 2005)", "key": {"[1]": {"system": "Macrophage", "test": "Effect on LPS-induced PGE2 production in CSF-1-stimulated human macrophages at 0.03906 to 20 uM preincubated for 30 mins before LPS stimulation measured after 20 hrs by ELISA", "assay_type": "functional, cell-based"}, "[2]": {"test": "Protein binding in cell-culture media with human plasma at 3 uM", "assay_type": "ADME, cell-free", "conditions": "read-out: PB (converted)", "outline": "(§1)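 Compound at 3 μM was added to triplicate samples and incubated 1 h at 37°C. Samples were centrifuged through a 30,000-MW filter (1,500 × g, 15 min, 4°C). Percent bound was calculated from compound concentrations in the filtrate and retentate.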"}, "[3]": {"system": "HFF", "test": "Growth inhibition of serum-stimulated HFF after 3 days by spectrophotometry", "assay_type": "cell-based", "conditions": "Homo sapiens, 72 h", "outline": "(§2)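 Cells cultured so that added serum or growth factor gave linear growth. Compound tested as a 10- to 12-point dose-response with a top concentration of 20 μM.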"}, "[4]": {"system": "Mus musculus", "test": "Inhibition of LPS-stimulated TNF production in CSF-1 primed mouse at 20 to 80 mg/kg, po administered 4.5 hr before LPS challenge and CSF-1 priming measured […] after LPS challenge", "assay_type": "functional, organism-based"}, "[5]": {"system": "NFS-60", "test": "Growth inhibition of CSF1-stimulated mouse M-NFS-60 cells at 0.7 uM after 3 days by spectrophotometry", "assay_type": "functional"}, "[6]": {"test": "Protein binding in cell-culture media with 10% fetal calf serum at 3 uM", "assay_type": "ADME, cell-free, Bos taurus", "conditions": "cattle, read-out: PB (converted)", "outline": "as §1"}, "[7]": {"system": "Mus musculus", "test": "Inhibition of thioglycolate-induced macrophage influx into peritoneal cavity in mouse at 20 mg/kg, po BID starting 1 hr before thioglycolate challenge for 4 days", "assay_type": "functional", "outline": "(§3)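 Female C3H/HEN mice (22-26 g) were dosed orally with compound suspended in 0.5% hydroxypropylmethylcellulose/0.1% Tween 80 (0.2 ml per mouse). Thioglycolate (1.5 ml) was injected i.p. on day 0. On day 4, the peritoneum was lavaged with 5 ml cold PBS containing 40 units/ml heparin, and cells were counted by hemocytometer in 0.1% crystal violet. Data are mean ± SEM; Dunnett's test.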"}, "[8]": {"system": "Mus musculus", "test": "Increase in LPS-stimulated IL-6 production in mouse at 40 mg/kg, po administered 4.5 hr before LPS challenge measured […] after LPS challenge"}, "[9]": {"system": "HUVEC", "test": "Growth inhibition of bFGF-stimulated HUVEC after 3 days by spectrophotometry", "assay_type": "cell-based", "conditions": "Homo sapiens, 72 h", "outline": "as §2"}, "[10]": {"system": "Osteoclast", "test": "Inhibition of human osteoclast attachment to plastic surface assessed cells per cm2 of plastic at 10 uM after 3 days by immunocytochemistry (reference value: 9723 +/- 1380 cells/cm2 of plastic)", "assay_type": "functional", "outline": "(§4)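 Human PBMCs from a healthy volunteer (5 × 10^5 cells in MEM/10% FCS) were seeded on plastic coverslips with RANKL and CSF-1 (30 ng/ml each) for 10 days, with medium changed every 3 days. Compound was added on day 10 (0.1% DMSO final). On day 13, total cells on the coverslips were counted by immunocytochemistry. Data are mean ± SEM.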"}, "[11]": {"system": "Mus musculus", "test": "Inhibition of thioglycolate-induced macrophage influx into peritoneal cavity in mouse at 80 mg/kg, po BID starting 1 hr before thioglycolate challenge for 4 days", "assay_type": "functional", "outline": "as §3"}, "[12]": {"system": "PBMC", "test": "Effect on LPS-induced PGE2 production in human PBMC at 0.03906 to 20 uM preincubated for 30 mins before LPS stimulation measured after 20 hrs by ELISA", "assay_type": "functional, cell-based"}, "[13]": {"test": "Cmax in mouse at 20 mg/kg, po", "assay_type": "ADME, organism-based", "design": "dose 20 mg/kg, route oral", "conditions": "in vivo", "outline": "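Female mice given single oral doses (20 or 80 mg/kg) in 0.5% HPMC/0.1% Tween 80. Three mice killed with CO2 per time point; plasma extracted with isopropyl alcohol/acetonitrile, then vortexed, sonicated and centrifuged. Quantified by LC/MS (APCI positive mode, multiple-reaction monitoring) against a standard curve prepared in plasma.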"}, "[14]": {"system": "Macrophage", "test": "Effect on LPS-induced IL-6 production in CSF-1-stimulated human macrophages at 0.03906 to 20 uM preincubated for 30 mins before LPS stimulation measured after 20 hrs by ELISA", "assay_type": "functional, cell-based"}, "[15]": {"system": "Mus musculus", "test": "Inhibition of LPS-stimulated TNF production in mouse at 40 mg/kg, po administered 0.5 hr before LPS challenge measured […] after LPS challenge", "assay_type": "functional"}, "[16]": {"organism": "Rattus norvegicus", "test": "Inhibition of PTH-induced Wistar rat fetal long bone degradation assessed as labeled 45Ca release in to media at 1 to 10 uM after 48 hrs by liquid scintillation spectrometry", "assay_type": "functional", "outline": "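Fetal rat long bones preloaded with 45CaCl2 and incubated for 24 h. PTH and compound then added; release of labelled calcium into the medium measured 48 h later.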"}, "[17]": {"system": "Mus musculus", "test": "Inhibition of LPS-stimulated IL-6 production in CSF-1 primed mouse at 40 mg/kg, po administered 0.5 hr before LPS challenge post CSF-1 priming measured […] after LPS challenge", "assay_type": "functional"}, "[18]": {"system": "PBMC", "test": "Effect on LPS-induced TNF production in human PBMC at 0.03906 to 20 uM preincubated for 30 mins before LPS stimulation measured after 20 hrs by ELISA", "assay_type": "functional, cell-based"}, "[19]": {"organism": "Rattus norvegicus", "test": "Inhibition of PTH-induced Wistar rat calvarial bone degradation assessed as reduction in DPPD level in media at 0.1 uM after 48 hrs", "assay_type": "functional", "outline": "(§5)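 Rat calvaria incubated with PTH plus compound for two consecutive 48-h periods. Medium from the second period assayed for deoxypyridinoline crosslinks (DPPD).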"}, "[20]": {"test": "Growth inhibition of serum-stimulated human MDA231 cells after 3 days by spectrophotometry", "assay_type": "functional, cell-based", "conditions": "MDA-MB-231, 72 h", "outline": "as §2"}, "[21]": {"system": "Monocyte", "test": "Inhibition of LPS-stimulated growth of freshly isolated human monocytes at 1 uM preincubated for 30 mins before inducer addition measured after 5 days by WST-1 method", "assay_type": "functional", "conditions": "read-out: GI"}, "[22]": {"system": "A549", "test": "Growth inhibition of serum-stimulated human A549 cells after 3 days by spectrophotometry", "assay_type": "functional, cell-based", "conditions": "A549, 72 h", "outline": "as §2"}, "[23]": {"system": "Monocyte", "test": "Inhibition of CSF-1-stimulated growth of freshly isolated human monocytes at 1 uM preincubated for 30 mins before inducer addition measured after 5 days by WST-1 method", "assay_type": "functional", "conditions": "read-out: GI"}, "[24]": {"organism": "Rattus norvegicus", "test": "Inhibition of PTH-induced Wistar rat calvarial bone degradation assessed as reduction in DPPD level in media at 1 to 100 uM after 48 hrs", "assay_type": "functional", "outline": "as §5"}, "[25]": {"system": "Peritoneal macrophage cell", "test": "Effect on LPS-induced IL-6 production in mouse intraperitoneal macrophages pretreated with CSF-1 at 0.03906 to 20 uM compound incubated for 30 mins before LPS stimulation measured after 20 hrs by ELISA", "assay_type": "functional, cell-based"}, "[26]": {"system": "Osteoclast", "test": "Inhibition of human osteoclast attachment to plastic surface assessed cells per cm2 of plastic at 1 uM after 3 days by immunocytochemistry (reference value: 9723 +/- 1380 cells/cm2 of plastic)", "assay_type": "functional", "outline": "as §4"}, "[27]": {"system": "NCI-N87", "test": "Growth inhibition of serum-stimulated human NCI-N87 cells after 3 days by spectrophotometry", "assay_type": "functional, cell-based", "conditions": "NCI-N87, 72 h", "outline": "as §2"}, "[28]": {"system": "Macrophage", "test": "Effect on LPS-induced TNF production in CSF-1-stimulated human macrophages at 0.03906 to 20 uM preincubated for 30 mins before LPS stimulation measured after 20 hrs by ELISA", "assay_type": "functional, cell-based"}}, "note": "Active and inactive are the calls of the source. No cut-off for these calls is given here."}
{"smiles": "COc1ccc(COc2ccc(Cc3cnc(N)nc3N)cc2OC)cc1", "note": "[GW632580X]", "values": [{"measurement": "Activity", "setting": "[1]", "result": "inactive"}, {"measurement": "fraction unbound at 3 µM", "setting": "[2]", "result": 0.02}, {"measurement": "IC50", "setting": "[3]", "result": "> 30", "unit": "µM"}, {"measurement": "inhibition", "setting": "[4]", "result": "Active"}, {"measurement": "growth inhibition (GI)", "setting": "[5]", "result": "Active"}, {"measurement": "fraction unbound at 3 µM", "setting": "[6]", "result": 0.76}, {"measurement": "inhibition in vivo at 20 mg/kg", "setting": "[7]", "result": 17, "unit": "%"}, {"measurement": "Activity", "setting": "[8]", "result": "Active"}, {"measurement": "IC50", "setting": "[9]", "result": "> 10", "unit": "µM"}, {"measurement": "Activity", "setting": "[10]", "result": "2728 /cm2"}, {"measurement": "inhibition in vivo at 80 mg/kg", "setting": "[11]", "result": 25, "unit": "%"}, {"measurement": "Activity", "setting": "[12]", "result": "inactive"}, {"measurement": "Cmax", "setting": "[13]", "result": 1400, "unit": "nM"}, {"measurement": "Activity", "setting": "[14]", "result": "inactive"}, {"measurement": "inhibition in vivo at 40 mg/kg", "setting": "[15]", "result": 68, "unit": "%"}, {"measurement": "inhibition", "setting": "[16]", "result": "Active"}, {"measurement": "inhibition in vivo at 40 mg/kg", "setting": "[17]", "result": -6, "unit": "%"}, {"measurement": "Activity", "setting": "[18]", "result": "inactive"}, {"measurement": "inhibition", "setting": "[19]", "result": 80, "unit": "%"}, {"measurement": "IC50", "setting": "[20]", "result": "> 30", "unit": "µM"}, {"measurement": "inhibition of growth at 1 µM", "setting": "[21]", "result": 50, "unit": "%"}, {"measurement": "IC50", "setting": "[22]", "result": "> 30", "unit": "µM"}, {"measurement": "inhibition of growth at 1 µM", "setting": "[23]", "result": 100, "unit": "%"}, {"measurement": "inhibition", "setting": "[24]", "result": "Active"}, {"measurement": "Activity", "setting": "[25]", "result": "inactive"}, {"measurement": "Activity", "setting": "[26]", "result": "2984 /cm2"}, {"measurement": "IC50", "setting": "[27]", "result": "> 30", "unit": "µM"}, {"measurement": "Activity", "setting": "[28]", "result": "inactive"}]}
